Source: ChEMBL document CHEMBL5136969, “A niclosamide-tobramycin hybrid adjuvant potentiates cefiderocol against P. aeruginosa” (2021)
In brackets after ≈: the same amount, converted by molar mass. Activity calls are given as the source filed them.

What was measured:
[1] = system: Pseudomonas aeruginosa; assay: Potentiation of piperacilin-induced antibiotic activity against Pseudomonas aeruginosa PAO1 assessed as MIC fold reduction at 8 ug/ml after 18 hrs by microbroth dilution method; assay type: functional; details: dose 8 µg/ml
[2] = system: Pseudomonas aeruginosa; assay: Antibacterial activity against MDR clinical isolate Pseudomonas aeruginosa PA100036 assessed as reduction in bacterial growth after 18 hrs in presence of cefiderocol by microbroth dilution method; assay type: functional
How it was run: (§1)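 Checkerboard in MHB. Cefiderocol was 2-fold serially diluted along one axis and the adjuvant along the other. Inoculum was prepared from 0.5 McFarland saline suspensions diluted 1:50 in MHB, giving about 5 × 10^5 CFU/mL final. Plates ran 18 h at 37 °C, with turbidity confirmed at 590 nm. FIC = combination MIC ÷ MIC alone for each agent, and FIC index = sum of both. Interpretation: ≤0.5 synergy, >0.5–4 additive, >4 antagonism.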

[3] = system: Escherichia coli; assay: Potentiation of ceftolozane-induced antibiotic activity against Escherichia coli ATCC 25922 assessed as MIC fold reduction at 8 ug/ml after 18 hrs by microbroth dilution method; assay type: functional; details: dose 8 µg/ml
How it was run: (§2)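 Adjuvant held at a fixed 8 μg/mL while the antibiotic was 2-fold serially diluted in Mueller-Hinton broth (MHB), per CLSI microbroth dilution. Overnight cultures were adjusted in saline to 0.5 McFarland, then diluted 1:50 in MHB to about 5 × 10^5 CFU/mL final, and incubated 18 h at 37 °C. MIC was the lowest concentration with no visible turbidity, confirmed at 590 nm. Fold potentiation = MIC alone / MIC with adjuvant.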

[4] = system: Pseudomonas aeruginosa; assay: Potentiation of cotrimoxazole-induced antibiotic activity against Pseudomonas aeruginosa PAO1 assessed as MIC fold reduction at 8 ug/ml after 18 hrs by microbroth dilution method; assay type: functional; details: dose 8 µg/ml; how it was run: as §2
[5] = system: Pseudomonas aeruginosa; assay: Potentiation of colistin-induced antibiotic activity against Pseudomonas aeruginosa PAO1 assessed as MIC fold reduction at 8 ug/ml after 18 hrs by microbroth dilution method; assay type: functional; details: dose 8 µg/ml; how it was run: as §2
[6] = system: Acinetobacter baumannii; assay: Antibacterial activity against Acinetobacter baumannii ATCC 17978 assessed as potentiation of cefiderocol antibacterial activity by measuring FIC after 18 hrs by microbroth dilution method; assay type: functional
How it was run: (§3)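 Checkerboard in Mueller-Hinton broth: cefiderocol 2-fold diluted on one axis, adjuvant 2-fold on the other. Overnight cultures were adjusted to 0.5 McFarland in saline, diluted 1:50 in MHB, and inoculated at about 5 × 10^5 CFU/mL. Incubation was 18 h at 37 °C. Turbidity was read visually and confirmed at 590 nm. FIC index = FIC of antibiotic + FIC of adjuvant; ≤0.5 synergy, >4 antagonism.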

[7] = system: Pseudomonas aeruginosa; assay: Antibacterial activity against MDR clinical isolate Pseudomonas aeruginosa PA260 assessed as potentiation of cefiderocol antibacterial activity by measuring FIC index after 18 hrs by microbroth dilution method; assay type: functional; how it was run: as §1
[8] = system: Pseudomonas aeruginosa; assay: Potentiation of moxifloxacin-induced antibiotic activity against Pseudomonas aeruginosa PAO1 assessed as reduction in microbial growth at 8 ug/ml up to 24 hrs by microbroth dilution method; assay type: functional; details: dose 8 µg/ml
[9] = system: Escherichia coli; assay: Potentiation of ciprofloxacin-induced antibiotic activity against Escherichia coli ATCC 25922 assessed as MIC fold reduction at 8 ug/ml after 18 hrs by microbroth dilution method; assay type: functional; details: dose 8 µg/ml; how it was run: as §2
[10] = system: Escherichia coli; assay: Potentiation of erythromycin-induced antibiotic activity against Escherichia coli ATCC 25922 assessed as MIC fold reduction at 8 ug/ml after 18 hrs by microbroth dilution method; assay type: functional; details: dose 8 µg/ml; how it was run: as §2
[11] = system: Escherichia coli; assay: Potentiation of aztreonam-induced antibiotic activity against Escherichia coli ATCC 25922 assessed as MIC fold reduction at 8 ug/ml after 18 hrs by microbroth dilution method; assay type: functional; details: dose 8 µg/ml
How it was run: (§4)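 Initial screen in MHB using a fixed 8 μg mL−1 of adjuvant combined with each antibiotic under 2-fold dilution. Broth microdilution used about 5 × 10^5 CFU/mL at 37 °C for 18 h, with visible turbidity read and confirmed at 590 nm. Fold-potentiation = antibiotic MIC alone ÷ antibiotic MIC with adjuvant.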

[12] = system: Pseudomonas aeruginosa; assay: Antibacterial activity against colistin-resistant clinical isolate Pseudomonas aeruginosa PA114228 assessed as potentiation of cefiderocol antibacterial activity by measuring FIC index after 18 hrs by microbroth dilution method; assay type: functional
How it was run: (§5)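 Checkerboard in MHB (iron-replete, not iron-depleted CAMHB). Cefiderocol was 2-fold serially diluted along one axis and the adjuvant along the other. Inoculum was 0.5 McFarland diluted 1:50, about 5 × 10^5 CFU/mL final. Incubation was 18 h at 37 °C, with turbidity read visually and confirmed at 590 nm. FIC was the MIC in combination over the MIC alone for each agent, and the FIC index was their sum. Cut-offs were ≤0.5 synergy, >0.5–4 additive, >4 antagonism.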

[13] = system: Pseudomonas aeruginosa; assay: Potentiation of cefiderocol-induced antibiotic activity against MDR clinical isolate Pseudomonas aeruginosa PA259 assessed as MIC fold reduction at 8 ug/ml after 18 hrs by microbroth dilution method; assay type: functional, organism-based; details: dose 8.0 µg/ml; how it was run: as §4
[14] = system: Pseudomonas aeruginosa; assay: Potentiation of linezolid-induced antibiotic activity against Pseudomonas aeruginosa PAO1 assessed as MIC fold reduction at 8 ug/ml after 18 hrs by microbroth dilution method; assay type: functional; details: dose 8 µg/ml; how it was run: as §2
[15] = system: Enterobacter cloacae; assay: Antibacterial activity against Enterobacter cloacae 117029 assessed as potentiation of cefiderocol antibacterial activity by measuring FIC after 18 hrs by microbroth dilution method; assay type: functional; how it was run: as §3
[16] = system: Acinetobacter baumannii; assay: Potentiation of chloamphenicol-induced antibiotic activity against Acinetobacter baumannii ATCC 17978 assessed as MIC fold reduction at 8 ug/ml after 18 hrs by microbroth dilution method; assay type: functional; details: dose 8 µg/ml; how it was run: as §2
[17] = system: Acinetobacter baumannii; assay: Potentiation of trimethoprim-induced antibiotic activity against Acinetobacter baumannii ATCC 17978 assessed as MIC fold reduction at 8 ug/ml after 18 hrs by microbroth dilution method; assay type: functional; details: dose 8 µg/ml
[18] = system: Pseudomonas aeruginosa; assay: Antibacterial activity against […] Pseudomonas aeruginosa PAO1 assessed as reduction in bacterial growth after 18 hrs by microbroth dilution method; assay type: functional
How it was run: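 Broth microdilution per CLSI in Mueller-Hinton broth (MHB). Overnight cultures were adjusted to 0.5 McFarland in saline, diluted 1:50 in MHB, and added at about 5 × 10^5 CFU/mL final to equal volumes of 2-fold serial dilutions of agent. Incubation was 18 h at 37 °C. MIC was the lowest concentration with no visible turbidity, confirmed by absorbance at 590 nm.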

[19] = system: Pseudomonas aeruginosa; assay: Antibacterial activity against MDR clinical isolate Pseudomonas aeruginosa PA108590 assessed as potentiation of cefiderocol antibacterial activity by measuring FIC index after 18 hrs by microbroth dilution method; assay type: functional; how it was run: as §5
[20] = system: Klebsiella pneumoniae; assay: Antibacterial activity against Klebsiella pneumoniae KP113254 assessed as potentiation of cefiderocol antibacterial activity by measuring FIC after 18 hrs by microbroth dilution method; assay type: functional; how it was run: as §1
[21] = system: Acinetobacter baumannii; assay: Potentiation of colistin-induced antibiotic activity against Acinetobacter baumannii ATCC 17978 assessed as MIC fold reduction at 8 ug/ml after 18 hrs by microbroth dilution method; assay type: functional; details: dose 8 µg/ml; how it was run: as §2
[22] = system: Escherichia coli; assay: Antibacterial activity against Escherichia coli 107115 assessed as potentiation of cefiderocol antibacterial activity by measuring FIC after 18 hrs by microbroth dilution method; assay type: functional; how it was run: as §3
[23] = system: Acinetobacter baumannii; assay: Antibacterial activity against Acinetobacter baumannii LAC-4 assessed as reduction in bacterial growth after 18 hrs in presence of cefiderocol by microbroth dilution method; assay type: functional; how it was run: as §3
[24] = system: Pseudomonas aeruginosa; assay: Potentiation of erythromycin-induced antibiotic activity against Pseudomonas aeruginosa PAO1 assessed as MIC fold reduction at 8 ug/ml after 18 hrs by microbroth dilution method; assay type: functional; details: dose 8 µg/ml; how it was run: as §2
[25] = system: Acinetobacter baumannii; assay: Potentiation of moxifloxacin-induced antibiotic activity against Acinetobacter baumannii ATCC 17978 assessed as MIC fold reduction at 8 ug/ml after 18 hrs by microbroth dilution method; assay type: functional; details: dose 8 µg/ml; how it was run: as §2

NC[C@H]1O[C@H](O[C@H]2[C@H](OCCCCc3cn(-c4ccc(NC(=O)c5cc(Cl)ccc5O)cc4)nn3)[C@@H](O[C@H]3O[C@H](CO)[C@@H](O)[C@H](N)[C@H]3O)[C@H](N)C[C@@H]2N)[C@H](N)C[C@@H]1O
fold change (FC) [1]: 4 | MIC [2]: 0.25 µg/mL | fold change (FC) [3]: 4 | fold change (FC) [4]: 4 | fold change (FC) [5]: 4 | FIC [6]: 0.25 | FIC [7]: 0.063 | Activity [8]: >3 log10CFU/ml | fold change (FC) [9]: 4 | fold change (FC) [10]: 4 | fold change (FC) [11]: 4 | FIC [12]: 1 | Activity [13]: Active | fold change (FC) [14]: 4 | FIC [15]: 0.5 | fold change (FC) [16]: 4 | fold change (FC) [17]: 4 | MIC [18]: 64 µg/mL (≈ 76.5 µM) | FIC [19]: 0.016 | FIC [20]: 0.5 | fold change (FC) [21]: 4 | FIC [22]: 0.5 | MIC [23]: 0.25 µg/mL | fold change (FC) [24]: 4 | fold change (FC) [25]: 4
